Experimental data taken from ChEMBL document CHEMBL4513216, “Probing the Open Global Health Chemical Diversity Library for Multistage-Active Starting Points for Next-Generation Antimalarials” (ACS Infect Dis, 2020).

Assay: Toxicity liver stage against HepG2, at 10uM
Assay type: cell-based
Parameters: test concentration 10 uM, cell line HepG2-A16-CD81EGFP
Settings: human, HepG2-A16-CD81EGFP cells; read-out: INHIBITION
Procedure, shortened: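 Uninfected HepG2-A16-CD81EGFP cells, 3 × 10^3 per well, 1536-well, plated on prespotted compound at 10 μM final, parasite-free screening media added to match infected plates; puromycin 10 μM positive, DMSO 0.5% negative; run in parallel with 48 h PbLuc assay at 37 °C, 5% CO2; viability by CellTiter-Glo luminescence, normalized to controls.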

Cc1ccccc1C(N)c1ccncc1 (stereo not drawn)
cytotoxicity at 10 µM: -0.871%

Cc1cc(C(=O)NCc2ccccn2)no1
cytotoxicity at 10 µM: -9.95%

O=S1(=O)[C@@H](c2ccccc2)[C@H](CO)CN1C1CC1
cytotoxicity at 10 µM: -4.83%

COC1CN(C(=O)CC(C)(C)C)CCC(=O)N(C)c2ccccc21 (stereo not drawn)
cytotoxicity at 10 µM: -4.7%

COc1ccc(N2CCN(C(=O)COc3c(C)occc3=O)CC2)cc1
cytotoxicity at 10 µM: -2.67%

CC1CC(=O)c2cc(C(=O)N3CCN(C)CC3)c(=O)[nH]c2C1 (stereo not drawn)
cytotoxicity at 10 µM: -6.32%

Cc1noc(C)c1CCC(=O)NCCc1cccs1
cytotoxicity at 10 µM: -3.11%

Cc1cc(F)ccc1S(=O)(=O)NCC(O)c1cccn1C (stereo not drawn)
cytotoxicity at 10 µM: -5.62%

Cc1ncn(CCNC(=O)Nc2ccc(OC(F)(F)F)cc2)c(=O)c1C
cytotoxicity at 10 µM: -1.32%

Cc1nc(N(C)C)nc(C)c1NS(=O)(=O)c1ccc(OC(F)(F)F)cc1
cytotoxicity at 10 µM: 7.23%

COc1cc(N2CC[C@@H]3O[C@@H](C(=O)NCCN(C)C)C[C@@H]32)ncn1
cytotoxicity at 10 µM: 0.588%

O=C(N1CCCC1)N1CCOCC2(C1)CN(c1ccccc1)C(=O)CO2 (stereo not drawn)
cytotoxicity at 10 µM: 4.77%

O=c1c2cnc(N3CCCCC3)nc2ccn1-c1ccccc1F
cytotoxicity at 10 µM: 2.77%

O=C(NCC1CCCO1)c1c(-n2cnnn2)sc2c1CCC2 (stereo not drawn)
cytotoxicity at 10 µM: -16.3%

COCc1n[nH]/c(=N/C(=O)COc2cnc(C)cc2O)s1
cytotoxicity at 10 µM: 5.84%

CC(=O)c1cccc(NC(=O)Cn2cc(I)cn2)c1
cytotoxicity at 10 µM: -1.87%

CCn1ncc(-c2cc(C(F)(F)F)nc(N3CCC(N)CC3)n2)c1C
cytotoxicity at 10 µM: -6%

CCN(Cc1ccccc1)c1ncnc2c(C)nn(CC)c12
cytotoxicity at 10 µM: -2.48%

CCCc1nc(NCCCOCC)c2c(n1)c(C)nn2CC
cytotoxicity at 10 µM: 21.6%

CSc1nc2ccsc2c(=O)n1CC(=O)N1CCCCC1C (stereo not drawn)
cytotoxicity at 10 µM: 7.08%

CCN1CCCC1(C)c1nc(C)cc(N)n1 (stereo not drawn)
cytotoxicity at 10 µM: -2.17%

CN1CCN(CC2(O)CCCN(C(=O)Cc3cccc(O)c3)CC2)CC1 (stereo not drawn)
cytotoxicity at 10 µM: -4.86%

O=C(CN1CCCC1)N1CCCC1c1nc(O)cc(-c2ccccn2)n1 (stereo not drawn)
cytotoxicity at 10 µM: -10.7%

COc1cc(CC(=O)Nc2cccc(C(=O)N(C)C)n2)ccc1C
cytotoxicity at 10 µM: 2.25%

CC(NCC1(N(C)C)CCOCC1)c1ccc(Cl)cc1 (stereo not drawn)
cytotoxicity at 10 µM: -3.19%

O=C(COC1CCCCC1)Nc1ccn(Cc2ccccn2)n1
cytotoxicity at 10 µM: 0.38%

CN(CCOc1ccccc1F)S(=O)(=O)CC1CCOCC1
cytotoxicity at 10 µM: 6.47%

COCCNC(=O)N1CCC(NC(C)C)CC1
cytotoxicity at 10 µM: 7.96%

Cn1cc(C(NCCc2ccccn2)c2cccc(F)c2)cn1 (stereo not drawn)
cytotoxicity at 10 µM: 9.73%

NC(=O)c1cn(CC2CC2)c(C2CC2)n1
cytotoxicity at 10 µM: 0.524%

Cn1cc(C2(C)CN(C(=O)Nc3ccccc3F)CCO2)cn1 (stereo not drawn)
cytotoxicity at 10 µM: -5.23%

Cc1ccc(C(=O)NCCCn2cccn2)c(=O)[nH]1
cytotoxicity at 10 µM: 3.54%

CC(=O)N1CCN(C(C)c2nnc(CC(C)C)o2)CC1 (stereo not drawn)
cytotoxicity at 10 µM: 6.88%

CCc1ccc(O)c(C(=O)N2CCCN(CC(=O)N(CC)CC)CC2)c1
cytotoxicity at 10 µM: 6.62%

COCc1nc(C(=O)NS(=O)(=O)c2ccc(C)c(C)c2)cs1
cytotoxicity at 10 µM: -8%

CC(C)CC(NCc1cscn1)c1ccccn1 (stereo not drawn)
cytotoxicity at 10 µM: 2.5%

CN(Cc1ncnn1C)C(=O)CCCn1ccc2cc(Cl)ccc21
cytotoxicity at 10 µM: 14.7%

CS(=O)(=O)CCNC(=O)c1cc2ccccc2nc1N1CCCC1
cytotoxicity at 10 µM: -6.78%

Cc1nc(-c2nnc[nH]2)sc1C(=O)N1CCCC1Cn1cccn1 (stereo not drawn)
cytotoxicity at 10 µM: 11.8%

Cc1ncc2c(n1)CN(CC(=O)N1CCc3sccc3C1)CC2
cytotoxicity at 10 µM: 4.68%

Cn1cc(C2(C)CN(Cc3ccc(Cl)c(F)c3)CCO2)cn1 (stereo not drawn)
cytotoxicity at 10 µM: 4.98%

COC(=O)c1sc2cccc(F)c2c1CNC(=O)C1CCCO1 (stereo not drawn)
cytotoxicity at 10 µM: -13.5%

CCC(C)C(=O)NCc1c(C)nn(C)c1N1CCCN(C)CC1 (stereo not drawn)
cytotoxicity at 10 µM: 4.24%

COc1cc2nc(NCc3cc(C)on3)nc(N)c2cc1OC
cytotoxicity at 10 µM: -3.34%

CN(C)c1ccc(NC(=O)N2CCc3sccc3C2)cn1
cytotoxicity at 10 µM: -4.16%

CC(C)(C)OC(=O)N1CCCCC1C(=O)NCc1cc[nH]n1 (stereo not drawn)
cytotoxicity at 10 µM: 1.41%

CN1CCN(c2nc(-c3cnn(C)c3)cs2)CC1
cytotoxicity at 10 µM: -0.186%

COc1c(C2CCCN2C(=O)c2ccnn2C)c(C)nn1C (stereo not drawn)
cytotoxicity at 10 µM: 2.55%

CC(C)Cn1cnnc1C1CCCN1C(=O)OC(C)(C)C (stereo not drawn)
cytotoxicity at 10 µM: 0.514%

O=C(Nc1ccccc1Cn1cncn1)C1CCN(C2CCCCC2)C1 (stereo not drawn)
cytotoxicity at 10 µM: -5.14%

CC(C)(CO)CCCNC(=O)N1CCc2c(F)ccc(F)c2C1
cytotoxicity at 10 µM: -2.18%

OC[C@@H](O)CN(CCC(F)(F)F)c1ncccn1
cytotoxicity at 10 µM: 2.41%

Cc1ccc(CN(C)C(=O)CN2CCCC2c2cnn(C)c2)cc1 (stereo not drawn)
cytotoxicity at 10 µM: -1.6%

CCc1sc(-c2nnc(CNC(C)Cn3cccn3)o2)cc1C (stereo not drawn)
cytotoxicity at 10 µM: 0.749%

O=C(CCN1CCOCC1)Nc1cccc(CNCc2ccsc2)c1
cytotoxicity at 10 µM: -4.66%

CCc1csc(NC(=O)Nc2c(C)n[nH]c2C)n1
cytotoxicity at 10 µM: -3.41%

Cn1cc(C2CCCN2C(=O)CCn2ccc3ccccc32)cn1 (stereo not drawn)
cytotoxicity at 10 µM: 8.84%

Cc1ccc(S(C)(=O)=O)cc1C(=O)NS(=O)(=O)c1ccc(Cl)cc1
cytotoxicity at 10 µM: -13.5%

Cc1c(C2NC3(CCCC3)C(=O)N2CC2CC2)cc(C#N)n1C (stereo not drawn)
cytotoxicity at 10 µM: -1.99%

CNC(=O)CC1CCN(C(=O)Nc2ccc(-c3cc[nH]n3)cc2)CC1
cytotoxicity at 10 µM: 6.8%

Cc1ncsc1CN(C)C(=O)CC1CCOc2ccccc21 (stereo not drawn)
cytotoxicity at 10 µM: 20.2%

O=C(CN1CCN(C(=O)c2cccc(-c3ccoc3)c2)CC1)C1CC1
cytotoxicity at 10 µM: 0.504%

CCOc1ncccc1CNC(=O)N1CCCC1c1ccncc1 (stereo not drawn)
cytotoxicity at 10 µM: 21.2%

Cc1cc(F)c(S(=O)(=O)NCCCN2CCC(O)CC2)cc1F
cytotoxicity at 10 µM: -25.9%

NC(=O)Nc1cccc(Oc2ccccn2)c1
cytotoxicity at 10 µM: 4.39%

COC(=O)c1ccoc1COC(=O)CCc1ccc(OC)c(OC)c1
cytotoxicity at 10 µM: 5.27%

Cc1nc(COC[C@H]2CC[C@H]3[C@H](CCN3C(N)=O)O2)cs1
cytotoxicity at 10 µM: -81.2%

O=C(CC1CC1)NCc1cn2c(n1)CN(C(=O)C1CCOCC1)CC2
cytotoxicity at 10 µM: -73.2%

COCC(=O)N1CC[C@H]2O[C@@H](C)C[C@H]2C1
cytotoxicity at 10 µM: -66.1%

O=C(O)C(c1cccc2c1OCC2)N1CCC(N2CCCC2)CC1 (stereo not drawn)
cytotoxicity at 10 µM: 8.12%

CC(c1cccc(-c2ccc(C(=O)O)cc2Cl)c1)N(C)C (stereo not drawn)
cytotoxicity at 10 µM: -2.25%

COc1cc(C)ccc1C(=O)N1C[C@@H](CN(C)CCO)[C@@H](CO)C1
cytotoxicity at 10 µM: 1%

CS(=O)(=O)NC1CCN(Cc2ccc(OCc3ccccn3)cc2)CC1
cytotoxicity at 10 µM: 1.63%

CCn1ncc2c1NC(=O)CC2c1cnc(-c2ccccn2)nc1 (stereo not drawn)
cytotoxicity at 10 µM: -7.76%

CN(Cc1ccc(C(=O)NCC2COCCO2)c(=O)[nH]1)CC(C)(C)C (stereo not drawn)
cytotoxicity at 10 µM: 3.21%

OCC1(CC2CC2)CCCN(Cc2cnc(C3CCCCC3)nc2)C1 (stereo not drawn)
cytotoxicity at 10 µM: -9.2%

O=C(Nc1ccc(-c2cscn2)cc1)C1CCCN(Cc2ccon2)C1 (stereo not drawn)
cytotoxicity at 10 µM: 0.414%

CCc1ccc(OCCN(C)C(=O)c2ccncc2Cl)cc1
cytotoxicity at 10 µM: -2.91%

Cc1cccc(CNCC2(O)CCCN(CC3CCCCC3)C2=O)n1 (stereo not drawn)
cytotoxicity at 10 µM: -10.5%

CCC(CO)N(Cc1ccccn1)C(=O)c1ccc(C)c(Cl)c1 (stereo not drawn)
cytotoxicity at 10 µM: -0.054%

CN(CCc1ccccc1)c1cnn(Cc2ccccn2)c(=O)c1
cytotoxicity at 10 µM: -7.03%

Cc1nn(C)c(C)c1-c1c(-c2ccccc2)ncn1[C@H](CO)C(=O)O
cytotoxicity at 10 µM: -2.34%

COc1ccc(C(=O)N2C[C@@H](C(=O)O)[C@H](c3ccccc3)C2)c(C)c1
cytotoxicity at 10 µM: 5.23%

COc1cnc(N2CCCC(c3ncc[nH]3)C2)nc1 (stereo not drawn)
cytotoxicity at 10 µM: -0.268%

O=C(NCc1nnc2n1CCC2)c1ccc(C2CCCO2)s1 (stereo not drawn)
cytotoxicity at 10 µM: -12.4%

CC(c1nccs1)N(C)S(=O)(=O)NCc1ccccc1 (stereo not drawn)
cytotoxicity at 10 µM: -2.34%

CCC(O)Cn1nc(CCSC)nc1-c1ccc2[nH]ccc2c1 (stereo not drawn)
cytotoxicity at 10 µM: 4.96%

Cc1cc(C(=O)N2CCCCC2)ccc1NS(C)(=O)=O
cytotoxicity at 10 µM: -1.4%

Cc1ccc2c(c1)C(NC(=O)C1CCN(S(C)(=O)=O)CC1)CC(C)(C)O2 (stereo not drawn)
cytotoxicity at 10 µM: 2.22%

CC(C)[C@@H](C)NC(=O)N1CCn2nc(C(=O)NCCN(C)C)cc2C1
cytotoxicity at 10 µM: 2.62%

Cc1cccc(=O)n1CCCNc1ncnc2c1CCNCC2
cytotoxicity at 10 µM: -9.53%

CCCNC(=O)N1CCC(Oc2cc(C)ccc2F)(C(=O)O)CC1
cytotoxicity at 10 µM: -23.8%

N#Cc1cccnc1N1CCC2(CCCN(C3CCOCC3)C2=O)C1 (stereo not drawn)
cytotoxicity at 10 µM: -9.21%

O=C(c1cc(COc2ccc3c(c2)OCO3)[nH]n1)N1CCCC1
cytotoxicity at 10 µM: -0.526%

COC(C(=O)N1CCN(c2cccc(Cl)c2)C(=O)C1)c1ccccc1 (stereo not drawn)
cytotoxicity at 10 µM: -9.09%

CC(NC(=O)NCCCn1cncn1)c1ccc(F)cc1 (stereo not drawn)
cytotoxicity at 10 µM: -9.92%

Cc1ccsc1CN(C)C(=O)c1cc2c([nH]c1=O)CCCC2=O
cytotoxicity at 10 µM: -5.36%

CSc1ccc(CNC(c2ccc(F)cc2)c2nccn2C)cc1 (stereo not drawn)
cytotoxicity at 10 µM: -10.8%

O=C(CCNc1ncccn1)Nc1cc(C(F)(F)F)c[nH]c1=O
cytotoxicity at 10 µM: -6.45%

CN(C)c1cc(CNc2ccc(S(=O)(=O)C(C)(C)C)nc2)ccn1
cytotoxicity at 10 µM: -7.33%

CCN(CC1CCOC1)C(=O)Nc1ccc(OCC(F)(F)F)nc1 (stereo not drawn)
cytotoxicity at 10 µM: -11.3%

O=C(Cc1cn2ccsc2n1)N1CCCC(n2ccnc2)C1 (stereo not drawn)
cytotoxicity at 10 µM: -8.22%

CC(C)C(CNC(=O)NCc1cc[nH]n1)N1CCOCC1 (stereo not drawn)
cytotoxicity at 10 µM: -7.48%

Cn1cnc2c1CCN(Cc1cccc(C(N)=O)c1)C2
cytotoxicity at 10 µM: -16.8%

Cc1ccc(C(=O)Nc2cn[nH]c2)cn1
cytotoxicity at 10 µM: -6.1%

Cc1nc(C2CCCN2C(=O)c2cnns2)no1 (stereo not drawn)
cytotoxicity at 10 µM: -3.71%

CC(NC(=O)N(C)Cc1ccsc1)c1ccc2c(c1)CCC(=O)N2 (stereo not drawn)
cytotoxicity at 10 µM: -7.23%

CCn1ccnc1CN1CCCN(C(=O)c2sccc2C#N)CC1
cytotoxicity at 10 µM: -8.08%

CC(Cn1cncc1-c1cnn(C2CCCCC2)c1)N1CCCCC1 (stereo not drawn)
cytotoxicity at 10 µM: 2.87%

Cc1nccn1-c1cccc(C2CCCN2)n1 (stereo not drawn)
cytotoxicity at 10 µM: 10.6%

CCOC(=O)[C@]12CCCN(Cc3nccs3)C[C@H]1CN(C(C)=O)C2
cytotoxicity at 10 µM: -2.99%

Cn1cc(C2CC(=O)NC23CCN(Cc2cccc(F)c2)CC3)cn1 (stereo not drawn)
cytotoxicity at 10 µM: 7.13%

c1cc(CNCc2ccc3c(c2)CCO3)cc(N2CCOCC2)n1
cytotoxicity at 10 µM: 11.1%
